Measurements from ChEMBL document CHEMBL4321820, “Identification and Optimization of Mechanism-Based Fluoroallylamine Inhibitors of Lysyl Oxidase-like 2/3” (J Med Chem, 2019).

What was measured:
Lysyl oxidase homolog 2 = molecular target: T1, Lysyl oxidase homolog 2 (Homo sapiens, UniProt Q9Y4K0); experiment: Inhibition of recombinant human C-terminal His-tagged […] (1-774 residues) expressed in mouse myeloma cells using putrescine as substrate preincubated with enzyme for 30 mins followed by substrate addition and measured every 2.5 mins for 30 mins by Amplex-Red oxidation assay; settings: read-out: pIC50 (converted)
T1 sequence (Q9Y4K0 whole entry): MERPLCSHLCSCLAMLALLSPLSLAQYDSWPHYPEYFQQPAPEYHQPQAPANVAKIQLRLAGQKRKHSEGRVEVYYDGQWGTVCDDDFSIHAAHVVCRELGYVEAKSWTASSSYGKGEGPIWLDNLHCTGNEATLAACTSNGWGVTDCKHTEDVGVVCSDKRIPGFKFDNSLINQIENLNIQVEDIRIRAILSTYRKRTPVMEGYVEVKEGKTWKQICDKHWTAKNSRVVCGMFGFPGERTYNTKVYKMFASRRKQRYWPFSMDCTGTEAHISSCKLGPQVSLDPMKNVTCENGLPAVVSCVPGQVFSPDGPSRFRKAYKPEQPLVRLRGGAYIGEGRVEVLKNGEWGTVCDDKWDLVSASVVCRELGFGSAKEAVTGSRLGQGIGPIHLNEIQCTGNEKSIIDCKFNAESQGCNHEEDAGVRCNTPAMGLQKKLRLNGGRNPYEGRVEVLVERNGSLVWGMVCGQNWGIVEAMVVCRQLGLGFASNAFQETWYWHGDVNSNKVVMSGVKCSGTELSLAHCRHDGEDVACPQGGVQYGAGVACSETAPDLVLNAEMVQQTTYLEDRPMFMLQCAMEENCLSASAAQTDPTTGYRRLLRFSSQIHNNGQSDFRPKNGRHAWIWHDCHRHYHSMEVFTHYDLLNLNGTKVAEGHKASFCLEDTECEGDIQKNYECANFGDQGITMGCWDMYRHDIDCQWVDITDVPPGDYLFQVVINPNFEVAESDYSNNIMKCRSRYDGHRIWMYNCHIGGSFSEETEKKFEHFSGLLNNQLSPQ
Procedure, shortened: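 LOXL2 enzyme preincubated with compound for 30 min at 37 °C, then Amplex Red (120 µM) / HRP (1.5 U/mL) mix containing 5 mM putrescine added. Buffer: 1.2 M urea, 50 mM sodium borate, pH 8.2. H2O2 fluorescence (ex 565/em 590) read every 2.5 min for 30 min at 37 °C; BAPN 100 µM as positive control; n≥2.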

Protein-lysine 6-oxidase = molecular target: T2, Protein-lysine 6-oxidase (Bos taurus, UniProt P33072); experiment: Inhibition of LOX in bovine aorta using putrescine as substrate preincubated with enzyme for 30 mins followed by substrate addition and measured every 2.5 mins for 30 mins by Amplex-Red oxidation assay; type: tissue-based; settings: read-out: pIC50 (converted)
T2 sequence (P33072 whole entry): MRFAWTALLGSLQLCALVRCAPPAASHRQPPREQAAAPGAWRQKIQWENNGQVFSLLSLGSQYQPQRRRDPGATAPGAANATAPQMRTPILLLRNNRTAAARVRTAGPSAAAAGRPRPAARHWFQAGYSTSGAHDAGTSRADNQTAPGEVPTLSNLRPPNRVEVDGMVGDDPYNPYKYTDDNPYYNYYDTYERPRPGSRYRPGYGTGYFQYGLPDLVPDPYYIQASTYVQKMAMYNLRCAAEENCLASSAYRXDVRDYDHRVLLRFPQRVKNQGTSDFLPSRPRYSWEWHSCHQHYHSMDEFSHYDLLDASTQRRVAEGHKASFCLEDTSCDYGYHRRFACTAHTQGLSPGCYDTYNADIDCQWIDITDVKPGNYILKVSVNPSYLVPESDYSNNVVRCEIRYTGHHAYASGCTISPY
Procedure, shortened: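 LOX extracted from calf aorta after PBS washing with 4 M urea/50 mM borate pH 8.2, concentrated on 10 kDa filters into 1.2 M urea/borate with protease inhibitors. Preincubated 30 min at 37 °C with compound, then Amplex Red/HRP with 10 mM putrescine; fluorescence read every 2.5 min for 30 min.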

[1] = molecular target: T3, Amine oxidase [copper-containing] 3 (Homo sapiens, UniProt Q16853); experiment: Substrate activity at recombinant human SSAO assessed as compound oxidation by measuring oxidative turnover at 30 uM measured for 40 mins by horseradish peroxidase-coupled amplex red reagent-based fluorometric assay relative to DMSO; type: ADME
T3 sequence (Q16853 whole entry): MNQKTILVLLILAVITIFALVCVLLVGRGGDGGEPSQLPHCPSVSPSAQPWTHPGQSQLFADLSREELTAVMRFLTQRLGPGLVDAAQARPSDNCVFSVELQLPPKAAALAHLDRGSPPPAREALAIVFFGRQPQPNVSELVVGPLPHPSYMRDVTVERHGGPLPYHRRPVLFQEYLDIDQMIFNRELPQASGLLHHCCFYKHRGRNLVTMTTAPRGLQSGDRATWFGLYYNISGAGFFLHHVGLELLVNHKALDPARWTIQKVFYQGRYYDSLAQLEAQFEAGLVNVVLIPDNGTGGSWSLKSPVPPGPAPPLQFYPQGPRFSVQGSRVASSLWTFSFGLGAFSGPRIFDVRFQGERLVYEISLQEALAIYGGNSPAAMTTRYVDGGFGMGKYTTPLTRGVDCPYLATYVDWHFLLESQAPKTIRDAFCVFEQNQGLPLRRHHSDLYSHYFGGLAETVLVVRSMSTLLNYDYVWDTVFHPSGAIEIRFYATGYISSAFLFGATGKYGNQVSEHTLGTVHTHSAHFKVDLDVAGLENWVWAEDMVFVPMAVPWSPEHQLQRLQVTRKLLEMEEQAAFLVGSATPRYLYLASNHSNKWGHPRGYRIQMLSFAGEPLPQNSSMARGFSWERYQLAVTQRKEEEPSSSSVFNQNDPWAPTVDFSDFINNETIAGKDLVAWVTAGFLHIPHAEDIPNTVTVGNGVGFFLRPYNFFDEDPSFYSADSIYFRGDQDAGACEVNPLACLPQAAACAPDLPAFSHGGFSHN
Procedure, shortened: (§1)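 Compound oxidation measured without substrate by peroxidase-coupled fluorometric read-out of resorufin formation over 40 min at 37 °C in HEPES buffer. Amplex Red 20 µM, HRP 4 U/ml, test compound at final 30 µM. Enzyme source was human recombinant SSAO or AOC4 from diluted dog serum. Benzylamine at 600 µM served as positive control. Signal is expressed relative to DMSO-only background, so a value near 1 means no turnover.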

[2] = Substrate activity at AOC4 in dog serum assessed as compound oxidation by measuring oxidative turnover at 30 uM measured for 40 mins by horseradish peroxidase-coupled amplex red reagent-based fluorometric assay relative to DMSO; type: ADME, cell-free, Canis lupus familiaris; procedure, shortened: as §1
[3] = molecular target: T3, Amine oxidase [copper-containing] 3; experiment: Inhibition of recombinant human SSAO using benzylamine as substrate preincubated with enzyme for 30 mins followed by substrate addition and measured every 2.5 mins for 30 mins by Amplex-Red oxidation assay; settings: read-out: pIC50 (converted)
[4] = molecular target: T4, Amine oxidase [flavin-containing] B (Homo sapiens, UniProt P27338); experiment: Inhibition of recombinant human MAOB expressed in baculovirus infected in BTI cells using benzylamine as substrate preincubated with enzyme for 30 mins followed by substrate addition and measured every 2.5 mins for 30 mins by Amplex-Red oxidation assay; settings: read-out: pIC50 (converted)
T4 sequence (P27338 whole entry): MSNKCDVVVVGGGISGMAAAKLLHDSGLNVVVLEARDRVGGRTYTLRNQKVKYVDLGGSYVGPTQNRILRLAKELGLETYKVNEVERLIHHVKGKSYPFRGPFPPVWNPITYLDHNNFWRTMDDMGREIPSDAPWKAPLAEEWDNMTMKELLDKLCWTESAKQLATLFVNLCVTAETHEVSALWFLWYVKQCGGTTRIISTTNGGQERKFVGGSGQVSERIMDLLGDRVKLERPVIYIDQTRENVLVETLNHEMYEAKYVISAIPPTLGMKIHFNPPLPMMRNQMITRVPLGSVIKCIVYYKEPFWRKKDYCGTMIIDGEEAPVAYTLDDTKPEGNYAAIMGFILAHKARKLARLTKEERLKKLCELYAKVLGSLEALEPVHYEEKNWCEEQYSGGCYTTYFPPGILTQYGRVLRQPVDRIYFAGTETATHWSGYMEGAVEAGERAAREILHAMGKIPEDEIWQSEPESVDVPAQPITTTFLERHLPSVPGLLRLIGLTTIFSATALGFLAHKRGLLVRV

[5] = Selectivity index, ratio of IC50 for recombinant human C-terminal His-tagged […] (1-774 residues) expressed in mouse myeloma cells to IC50 for LOX in bovine aorta

Row | IC50 (Lysyl oxidase homolog 2) | IC50 (Protein-lysine 6-oxidase) | fold change (FC) [1] | fold change (FC) [2] | IC50 [3] | IC50 [4] | SMILES | IC50 ratio [5]
1 | 126 nM | 794 nM | > 4 | – | – | – | CN(C)S(=O)(=O)c1ccc(-c2cn(C/C(F)=C/CN)nn2)cc1.Cl | –
2 | 2510 nM | 2000 nM | – | – | 50.1 nM | – | C[C@H](NS(=O)(=O)c1ccc(OC/C(F)=C\CN)cc1)c1ccccc1 | –
3 | 126 nM | 3160 nM | 1.2 | 1.1 | – | – | Cc1c(-c2cccc(S(=O)(=O)N(C)C)c2)c2cc(Cl)ccc2n1C/C(F)=C/CN.Cl | –
4 | 2000 nM | 3160 nM | – | – | – | – | CS(=O)(=O)c1ccccc1OCc1cn(C/C(F)=C/CN)nn1 | –
5 | 200 nM | 631 nM | – | – | – | – | CS(=O)(=O)c1ccc(OCc2cn(C/C(F)=C/CN)nn2)cc1 | –
6 | 50.1 nM | 794 nM | > 4 | – | > 31600 nM | 126 nM | CN(C)S(=O)(=O)c1ccc(OCc2cn(C/C(F)=C/CN)nn2)cc1.Cl | –
7 | 794 nM | 3160 nM | 2.8 | – | – | – | Cc1c(-c2ccc(S(=O)(=O)N(C)C)cc2)c2ccccc2n1C/C(F)=C/CN.Cl | –
8 | 50.1 nM | 1260 nM | 1 | 1.1 | – | – | Cc1c(-c2cccc(S(=O)(=O)N(C)C)c2)c2cc(O)ccc2n1C/C(F)=C/CN.Cl | –
9 | 794 nM | 1000 nM | – | – | – | – | CS(=O)(=O)c1cccc(OCc2cn(C/C(F)=C/CN)nn2)c1 | –
10 | 126 nM | 15800 nM | – | 1 | – | – | Cc1c(-c2cccc(S(=O)(=O)N(C)C)c2)c2cc(-c3nnn[nH]3)ccc2n1C/C(F)=C/CN.Cl | –
11 | 79.4 nM | 1580 nM | 4.6 | 1.6 | – | – | COc1ccc2c(c1)c(-c1cccc(S(=O)(=O)N(C)C)c1)c(C)n2C/C(F)=C/CN.Cl | –
12 | 794 nM | 3160 nM | – | – | – | – | CN(C)C(=O)c1ccc(OCc2cn(C/C(F)=C/CN)nn2)cc1 | –
13 | 20 nM | 1260 nM | 1.6 | 6.4 | – | – | Cc1c(-c2cccc(S(=O)(=O)N(C)C)c2)c2ncccc2n1C/C(F)=C/CN.Cl | 70

The next lines start with the compound.

Row | SMILES | IC50 (Lysyl oxidase homolog 2) | IC50 (Protein-lysine 6-oxidase) | fold change (FC) [1] | fold change (FC) [2] | IC50 [3] | IC50 [4] | IC50 ratio [5]
14 | NC/C=C(\F)Cn1cc(COc2ccccc2)nn1 | 316 nM | 501 nM | – | – | – | – | –
15 | Cc1c(-c2cccc(S(=O)(=O)N(C)C)c2)c2cccc(C(=O)N(C)C)c2n1C/C(F)=C/CN.Cl | 3160 nM | 20000 nM | 1.1 | 1.4 | – | – | –
16 | Cc1c(-c2cccc(S(=O)(=O)N(C)C)c2)c2cc(C(=O)N(C)C)ccc2n1C/C(F)=C/CN.Cl | 25.1 nM | 1580 nM | 1.2 | 1 | – | – | –
17 | CN(C)S(=O)(=O)c1cccc(-c2ccn(C/C(F)=C/CN)c2)c1.Cl | 100 nM | 2000 nM | > 4 | – | – | – | –
18 | Cc1c(-c2cccc(S(=O)(=O)N(C)C)c2)c2ccc(C(=O)N(C)C)cc2n1C/C(F)=C/CN.Cl | 63.1 nM | 794 nM | 1 | 1.1 | – | – | –
19 | CC(C)(C)c1ccc(OCc2cn(C/C(F)=C/CN)nn2)cc1 | 794 nM | 501 nM | – | – | – | – | –
20 | Cc1c(-c2cccc(S(=O)(=O)N(C)C)c2)c2ccc(C(=O)O)cc2n1C/C(F)=C/CN.Cl | 501 nM | 15800 nM | 1.1 | 1 | – | – | –
21 | Cc1c(-c2cccc(S(=O)(=O)N(C)C)c2)c2cc(NS(C)(=O)=O)ccc2n1C/C(F)=C/CN.Cl | 20 nM | 1000 nM | 1 | 1.5 | – | – | –
22 | Cc1c(-c2cccc(S(=O)(=O)N(C)C)c2)c2cc(S(C)(=O)=O)ccc2n1C/C(F)=C/CN.Cl | 5.01 nM | 398 nM | 1.3 | 1.3 | – | – | –
23 | C[C@H](NS(=O)(=O)c1ccc(OC/C(F)=C/CN)cc1)c1ccccc1 | 316 nM | 398 nM | – | – | > 3160 nM | – | –
24 | CN(C)S(=O)(=O)c1ccc(Cc2cn(C/C(F)=C/CN)nn2)cc1.Cl | 12.6 nM | 631 nM | > 4 | – | – | – | –
25 | CN(C)S(=O)(=O)c1ccc(-c2ccn(C/C(F)=C/CN)c2)cc1.Cl | 251 nM | 794 nM | > 4 | – | – | – | –
26 | CN(C)S(=O)(=O)c1ccc(NCc2cn(C/C(F)=C/CN)nn2)cc1.Cl | 20 nM | 501 nM | > 4 | – | – | – | –
